Data set [1] in a line: Plasma concentration in mouse at 1 mg/kg, po after 2 hrs. More on the design: dose 1 mg/kg, route oral. Format: ADME, organism-based. In outline: (§1)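 Compound was given orally at 1 mg/kg to mice. Plasma levels were sampled at 2, 4, 8 and 24 h. Values are the mean of n = 3 animals.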
Data set [2] in a line: Plasma concentration in mouse at 1 mg/kg, po after 8 hrs. Further details: dose 1 mg/kg, route oral. The format is ADME, organism-based. In outline:
as §1

The target of data set [3] is T1, Very long chain fatty acid elongase 3 (Homo sapiens, UniProt Q9HB03).
T1 sequence (Q9HB03 whole entry): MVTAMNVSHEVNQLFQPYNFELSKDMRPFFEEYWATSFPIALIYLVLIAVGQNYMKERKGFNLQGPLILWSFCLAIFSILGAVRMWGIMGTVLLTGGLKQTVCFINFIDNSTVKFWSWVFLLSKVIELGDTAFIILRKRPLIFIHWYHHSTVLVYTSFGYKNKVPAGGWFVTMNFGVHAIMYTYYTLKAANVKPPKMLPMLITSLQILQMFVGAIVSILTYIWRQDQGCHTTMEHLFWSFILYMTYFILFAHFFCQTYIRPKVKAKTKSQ
As to the kind of experiment: Inhibition of human ELOVL3 expressed in african green monkey COS7 cells assessed as stearoyl-CoA elongation. The format is cell-based, COS-7. The procedure, abridged:
(§2)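 IC50 against each ELOVL subtype, each with its own fatty acyl-CoA substrate. Human ELOVL6 used palmitoyl-CoA elongation. Radioactive ELOVL6 products were detected with recombinant histidine-tagged ACBP as a probe. Values are mean ± SE, n ≥ 3.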

Data set [4] can be described thus: Plasma concentration in mouse at 1 mg/kg, po after 24 hrs. The format is ADME, organism-based. More on the design: dose 1 mg/kg, route oral. In outline: as §1
Data set [5] deals with T2, Very long chain fatty acid elongase 1 (Homo sapiens, UniProt Q9BW60).
T2 sequence (Q9BW60 whole entry): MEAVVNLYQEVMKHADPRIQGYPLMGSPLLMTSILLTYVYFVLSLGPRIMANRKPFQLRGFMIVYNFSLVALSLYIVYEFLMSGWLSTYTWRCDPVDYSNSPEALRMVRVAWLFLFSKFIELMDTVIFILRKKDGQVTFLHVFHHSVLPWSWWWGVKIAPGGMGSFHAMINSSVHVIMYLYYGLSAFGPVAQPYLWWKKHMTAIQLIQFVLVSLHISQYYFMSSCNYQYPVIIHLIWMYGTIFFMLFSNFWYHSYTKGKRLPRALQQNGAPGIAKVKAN
As to the kind of experiment: Inhibition of human ELOVL1 expressed in african green monkey COS7 cells. Format: cell-based, COS-7. The procedure, abridged:
as §2

Data set [6] can be described thus: Plasma concentration in mouse at 1 mg/kg, po after 4 hrs. Format: ADME, organism-based. More on the design: dose 1 mg/kg, route oral. The procedure, abridged:
as §1

Data set [7] is described as follows: Plasma concentration in mouse at 10 mg/kg, po after 2 hrs. Format: ADME, organism-based. More on the design: dose 10 mg/kg, route oral.
The nature of data set [8]: Drug level in mouse liver at 10 mg/kg, po after 2 hrs. Format: ADME, organism-based. Further details: dose 10 mg/kg, route oral. The note with it: read-out: Drug uptake.
For data set [9], the target named is T3, Very long chain fatty acid elongase 2 (Homo sapiens, UniProt Q9NXB9).
T3 sequence (Q9NXB9 whole entry): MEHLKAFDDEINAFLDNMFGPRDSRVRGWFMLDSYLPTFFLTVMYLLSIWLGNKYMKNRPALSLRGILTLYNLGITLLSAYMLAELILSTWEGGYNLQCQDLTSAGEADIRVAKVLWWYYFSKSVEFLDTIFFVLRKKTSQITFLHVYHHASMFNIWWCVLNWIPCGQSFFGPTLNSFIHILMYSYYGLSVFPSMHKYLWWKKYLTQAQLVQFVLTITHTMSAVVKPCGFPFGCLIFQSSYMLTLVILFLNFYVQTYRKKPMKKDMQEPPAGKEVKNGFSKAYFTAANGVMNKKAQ
In words: Inhibition of human ELOVL2 expressed in african green monkey COS7 cells. Format: cell-based, COS-7. In outline:
as §2

Data set [10] deals with T4, Very long chain fatty acid elongase 3 (Mus musculus, UniProt O35949).
T4 sequence (O35949 whole entry): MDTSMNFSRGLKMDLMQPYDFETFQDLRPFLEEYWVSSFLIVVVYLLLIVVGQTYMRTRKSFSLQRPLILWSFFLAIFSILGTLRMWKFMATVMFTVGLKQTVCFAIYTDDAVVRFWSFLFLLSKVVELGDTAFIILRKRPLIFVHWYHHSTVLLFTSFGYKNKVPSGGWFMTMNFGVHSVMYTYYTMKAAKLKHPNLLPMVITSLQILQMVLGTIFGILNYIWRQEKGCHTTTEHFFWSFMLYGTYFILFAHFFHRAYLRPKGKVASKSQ
In words: Inhibition of mouse ELOVL3 expressed in african green monkey COS7 cells. The format is cell-based, COS-7. In outline: as §2

Data set [11] has as its target T5, Very long chain fatty acid elongase 5 (Homo sapiens, UniProt Q9NYP7).
T5 sequence (Q9NYP7 whole entry): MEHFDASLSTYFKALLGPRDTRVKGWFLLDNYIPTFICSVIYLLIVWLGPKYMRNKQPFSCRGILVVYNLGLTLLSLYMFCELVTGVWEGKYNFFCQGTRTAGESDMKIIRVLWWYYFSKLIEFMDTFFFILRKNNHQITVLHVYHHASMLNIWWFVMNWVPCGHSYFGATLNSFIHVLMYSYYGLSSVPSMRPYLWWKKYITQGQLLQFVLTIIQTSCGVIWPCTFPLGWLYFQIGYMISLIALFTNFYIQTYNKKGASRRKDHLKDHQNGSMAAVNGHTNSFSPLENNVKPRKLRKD
In words: Inhibition of human ELOVL5 expressed in african green monkey COS7 cells. The format is cell-based, COS-7. The procedure, abridged:
as §2

The test system of a further data set is Mus musculus. As to the kind of experiment: Inhibition of ELOVL6 activity in po dosed C57BL/6J mouse liver assessed as […] administered 1 hr before [1-14C]palmitic acid measured after 2 hrs. The format is functional, organism-based.
Data set [12] addresses T6, Very long chain fatty acid elongase 6 (Mus musculus, UniProt Q920L5).
T6 sequence (Q920L5 whole entry): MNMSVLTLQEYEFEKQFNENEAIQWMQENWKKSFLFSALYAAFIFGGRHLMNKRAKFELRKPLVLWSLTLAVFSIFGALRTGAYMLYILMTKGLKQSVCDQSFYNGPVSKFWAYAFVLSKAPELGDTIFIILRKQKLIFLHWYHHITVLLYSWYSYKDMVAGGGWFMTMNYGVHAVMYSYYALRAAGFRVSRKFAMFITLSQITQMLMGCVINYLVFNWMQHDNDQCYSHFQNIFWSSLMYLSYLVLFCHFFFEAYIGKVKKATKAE
In words: Inhibition of mouse ELOVL6 expressed in african green monkey COS7 cells. The format is cell-based, COS-7. The procedure, abridged: as §2

In data set [13] the target is T7, Very long chain fatty acid elongase 6 (Homo sapiens, UniProt Q9H5J4).
T7 sequence (Q9H5J4 whole entry): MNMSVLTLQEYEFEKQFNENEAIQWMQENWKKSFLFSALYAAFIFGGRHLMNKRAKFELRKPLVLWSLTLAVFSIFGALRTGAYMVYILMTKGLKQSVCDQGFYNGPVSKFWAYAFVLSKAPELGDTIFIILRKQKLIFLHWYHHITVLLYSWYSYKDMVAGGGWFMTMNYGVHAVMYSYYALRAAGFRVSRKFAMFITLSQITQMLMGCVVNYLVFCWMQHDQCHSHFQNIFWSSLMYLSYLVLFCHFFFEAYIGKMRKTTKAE
As to the kind of experiment: Inhibition of human ELOVL6 expressed in african green monkey COS7 cells assessed as palmitoyl-CoA elongation. Format: cell-based, COS-7. The procedure, abridged:
as §2

Regarding `Cc1[nH]n(-c2ccc(OC(F)(F)F)cc2)c(=O)c1C1(C(F)(F)F)C(=O)N(c2ccccc2)C2=C1C(=O)CC(C)(C)C2` (stereo unspecified), the concentration at 2 h was determined as 3.4 µM in data set [1], 30 µM in data set [7] and 50 µM in data set [8]. The same molecule gave a concentration at 8 h in data set [2] of 1400 nM. In addition, the 50% inhibitory concentration (IC50) is 337 nM in data set [3]; more than 10 µM in [5]; more than 10 µM in data set [9]; 194 nM in data set [10]; more than 10 µM in [11]; 31 nM in data set [12]. The molecule also registered a concentration at 24 h in data set [4] of 400 nM. Besides, the concentration at 4 h in [6] was 2800 nM. For the same molecule, in the data set on Mus musculus, the Activity result was “Dose-dependent effect”.

For `COc1ccc(-n2[nH]c(C)c(C3(C(F)(F)F)C(=O)N(c4ccccc4)C4=C3C(=O)CC(C)(C)C4)c2=O)cc1` (stereo unspecified), the IC50 in data set [3] stood at 503 nM.

Turning to `Cc1[nH]n(-c2ccccc2)c(=O)c1C1(C(F)(F)F)C(=O)N(c2ccccc2)C2=C1C(=O)CC(c1ccccc1)C2` (stereo unspecified), the IC50 in data set [13] was determined as 6.26 µM.

`Cc1[nH]n(-c2ccccc2)c(=O)c1C1(C(F)(F)F)C(=O)N(c2ccccc2)C2=C1C(=O)CC1(CCC1)C2` (stereo unspecified): in data set [13], the IC50 stood at 0.123 µM.

On to `Cc1[nH]n(C)c(=O)c1C1(C(F)(F)F)C(=O)N(c2ccccc2)C2=C1C(=O)CC(C)(C)C2` (stereo unspecified), for which the IC50 in [13] is 2.02 µM.

Turning to `Cc1[nH]n(C(C)C)c(=O)c1C1(C(F)(F)F)C(=O)N(c2ccccc2)C2=C1C(=O)CC(C)(C)C2` (stereo unspecified), the IC50 in data set [13] is more than 10 µM.

In the case of `Cc1[nH]n(-c2ccccc2)c(=O)c1C1(C(F)(F)F)C(=O)N(c2ccccc2)C2=C1C(=O)CC(C)C2` (stereo unspecified), the IC50 in [13] was 0.704 µM.

For `Cc1[nH]n(-c2ccccc2)c(=O)c1C1(C(F)(F)F)C(=O)N(c2ccccc2)C2=C1C(=O)CCC2` (stereo unspecified), in data set [13], the IC50 was 4.5 µM.

`Cc1[nH]n(-c2ccc(C(C)C)cc2)c(=O)c1C1(C(F)(F)F)C(=O)N(c2ccccc2)C2=C1C(=O)CC(C)(C)C2` (stereo unspecified): the IC50 in data set [3] came to 59 nM.

For `Cc1[nH]n(C2CCCCC2)c(=O)c1C1(C(F)(F)F)C(=O)N(c2ccccc2)C2=C1C(=O)CC(C)(C)C2` (stereo unspecified), in data set [13], the IC50 was more than 10 µM.

Regarding `Cc1ccc(-n2[nH]c(C)c(C3(C(F)(F)F)C(=O)N(c4ccccc4)C4=C3C(=O)CC(C)(C)C4)c2=O)cc1` (stereo unspecified), the IC50 in [3] came out at 375 nM.

As for `Cc1[nH]n(-c2ccc(Cl)cc2)c(=O)c1C1(C(F)(F)F)C(=O)N(c2ccccc2)C2=C1C(=O)CC(C)(C)C2` (stereo unspecified), the concentration for half-maximal inhibition (IC50) in [3] worked out at 221 nM.

For the molecule `CC(C)c1[nH]n(-c2ccccc2)c(=O)c1C1(C(F)(F)F)C(=O)N(c2ccccc2)C2=C1C(=O)CC(C)(C)C2` (stereo unspecified), the IC50 in [13] is more than 10 µM.

With `Cc1[nH]n(-c2ccc(C#N)cc2)c(=O)c1C1(C(F)(F)F)C(=O)N(c2ccccc2)C2=C1C(=O)CC(C)(C)C2` (stereo unspecified), the IC50 in [3] was 1100 nM.

In general, IC50 refers to the point on the concentration scale where inhibition reaches its midpoint.
